In PubChem BioAssay:
The source made the active and inactive calls.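 How the source made its calls, unless noted: active means inhibition at or above 50% at 10 µM; inactive means inhibition below 50%.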

Assays:
[1] = inhibitors of TNFa-induced NFkB p65 translocation, primary screen, imaging, HUVEC, MLSMR starter and 10KST1 sets (AID 438;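 active means inhibition above 20% together with a positive visual image hit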;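 further: compound added about 3h40 before a 20 min TNFalpha stimulation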;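 on inhibition: signal is the nuclear over cytoplasmic p65 intensity ratio per well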); details: HUVEC TNFa-induced p65 nuclear translocation; cell count: measured here: nuclei count (cytotoxicity indicator), at 2.08 µM; inhibition: at 2 µM, stronger effect = higher value, 0% TNFa-plus-vehicle, 100% no-TNFa wells
[2] = inhibitors of mutant huntingtin aggregation, primary screen, imaging, exon1htt(103Q)mCFP cells, high-content imaging (AID 483;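 active means visual image review flags a hit and inhibition of aggregation exceeds 20%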;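 further: compound exposure lasted 3 days before fixation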;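 on nuclei count: percent of the per-plate median nuclei count of sample wells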); details: exon1htt(103Q)mCFP cell line, aggregate imaging, at 2 µM; inhibition of aggregation: stronger effect = higher value; nuclei count: measured here: cell count, toxicity
[3] = inhibitors of E-selectin induction by TNFa, primary screen, imaging, HUVEC, immunofluorescence, MLSMR starter and 10KST1 sets (AID 487;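 active means visually confirmed hit in the image check and inhibition above 20%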;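 on inhibition: signal is fraction of cell area covered by stained E-selectin grains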;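 on nuclei count: 100% = median nuclei count of all wells on the same plate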); details: HUVEC TNFalpha-induced E-selectin immunofluorescence imaging, at 2 µM; inhibition: stronger effect = higher value; nuclei count: measured here: cell number, toxicity
[4] = target: Voltage-gated potassium channel subunit beta-2 (Rattus norvegicus) (UniProt P62483); test: KvBeta enzyme negative modulators, primary screen, biochemical, NADPH fluorescence (AID 622;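 active means fluorescence slope higher than the sample average by over 3 SD, cut at about -0.22 in these data, passing the limit was not always enough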;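 further: slope of raw intensity against log time taken from 70 to 1610 s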); details: recombinant KvBeta, 4-cyanobenzaldehyde reduction, at 10 µM, stronger effect = higher value
Chain of Voltage-gated potassium channel subunit beta-2 (Rattus norvegicus) (P62483 whole entry, looked up): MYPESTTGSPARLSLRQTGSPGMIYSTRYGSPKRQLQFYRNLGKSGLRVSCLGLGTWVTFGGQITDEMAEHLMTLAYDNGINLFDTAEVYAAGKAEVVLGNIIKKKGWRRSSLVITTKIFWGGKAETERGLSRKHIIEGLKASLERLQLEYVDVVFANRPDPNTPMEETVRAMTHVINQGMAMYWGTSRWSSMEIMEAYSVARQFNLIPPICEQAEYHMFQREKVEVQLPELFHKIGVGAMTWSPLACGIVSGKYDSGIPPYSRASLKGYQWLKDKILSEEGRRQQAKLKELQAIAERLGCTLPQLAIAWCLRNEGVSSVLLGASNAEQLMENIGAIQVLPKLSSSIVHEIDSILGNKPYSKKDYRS

[5] = target: Voltage-gated potassium channel subunit beta-2 (Rattus norvegicus) (UniProt P62483); test: KvBeta positive modulators, primary screen, biochemical, NADPH fluorescence (AID 623;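 active means NADPH fluorescence slope more negative than the mean of all samples by about 3 SD, 99.7% confidence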;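 further: fluorescence intensity change per second fitted from 20 to 320 s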); details: Recombinant KvBeta, NADPH fluorescence decrease slope, 10 min; at 10 µM; stronger effect = lower value
[6] = target: Muscarinic acetylcholine receptor M4 (Homo sapiens) (UniProt P08173); test: compounds altering M4/GIRK thallium flux, either direction, primary screen, M4 allosteric agonist project, cell-based, HEK293 M4/GIRK, BTC-AM (AID 625;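 active means fluorescence slope after compound addition differing from the mean of all tested samples at 99.7% confidence, mostly higher but some lower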;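 further: thallium influx through GIRK channels coupled to M4 in HEK293 cells with BTC-AM dye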); details: at 10 µM, actives lie on both sides
Chain of Muscarinic acetylcholine receptor M4 (Homo sapiens) (P08173 whole entry, looked up): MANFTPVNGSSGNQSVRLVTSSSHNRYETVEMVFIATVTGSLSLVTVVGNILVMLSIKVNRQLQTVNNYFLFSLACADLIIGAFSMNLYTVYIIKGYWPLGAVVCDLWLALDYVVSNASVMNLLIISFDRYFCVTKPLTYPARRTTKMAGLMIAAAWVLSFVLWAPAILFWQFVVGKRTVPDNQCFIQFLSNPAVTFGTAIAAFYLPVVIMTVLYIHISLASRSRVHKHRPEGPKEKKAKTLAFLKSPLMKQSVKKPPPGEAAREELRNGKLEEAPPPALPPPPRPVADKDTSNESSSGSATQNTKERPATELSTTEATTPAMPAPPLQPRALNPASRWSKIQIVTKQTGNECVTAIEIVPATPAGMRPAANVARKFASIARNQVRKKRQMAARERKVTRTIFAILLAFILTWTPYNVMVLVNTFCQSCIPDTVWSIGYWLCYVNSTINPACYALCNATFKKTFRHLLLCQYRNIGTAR
Summary of the method: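 assay system = HEK293 cells with M4 receptor and GIRK channels | medium = pH 7.3 thallium assay buffer | doses = 10 µM final, single point | timing = cells overnight at 37 °C, BTC-AM loading 1 h, reads 2 min total | signal = BTC-AM fluorescence, 1 Hz kinetic reads | read-out = post-addition slope, 15–24 s, of baseline-normalized fluorescence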

[7] = inhibitors of Sendai virus-induced IRF3 signaling, primary screen, TLR/RLR signaling modifier project, cell-based, Sendai virus stimulus, luciferase, 10K MLSCN set (AID 602276); details: HEK293 RL24 IRF3 luciferase reporter, at 10 µM, stronger effect = higher value;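 further: firefly luciferase from ISG56 promoter only with Renilla not read in this screen; 0% = Sendai virus plus DMSO and 100% = medium plus DMSO without virus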
[8] = inhibitors of poly I:C-induced TLR3 signaling, primary screen, cell-based, poly I:C stimulus, luciferase, 10K MLSCN set (AID 602277;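 active means inhibition of the reporter signal at or above 50%; inactive means inhibition below 50%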); details: HEK293-TLR3 RL24 IRF3 luciferase reporter, at 10 µM, stronger effect = higher value
[9] = target: Alpha-2C adrenergic receptor (Homo sapiens) (UniProt P18825); test: modulators of alpha2C/GIRK thallium flux, primary screen, cell-based, HEK293 alpha2C/GIRK1/2 (AID 624;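 active means fluorescence slope after compound addition differing from the mean of all screened samples at 99.7% confidence, in either direction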;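 further: slope of fluorescence ratio to pre-addition baseline per second over 15 to 24 s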); details: thallium flux BTC fluorescence, at 10 µM, actives lie on both sides
Chain of Alpha-2C adrenergic receptor (Homo sapiens) (P18825 whole entry, looked up): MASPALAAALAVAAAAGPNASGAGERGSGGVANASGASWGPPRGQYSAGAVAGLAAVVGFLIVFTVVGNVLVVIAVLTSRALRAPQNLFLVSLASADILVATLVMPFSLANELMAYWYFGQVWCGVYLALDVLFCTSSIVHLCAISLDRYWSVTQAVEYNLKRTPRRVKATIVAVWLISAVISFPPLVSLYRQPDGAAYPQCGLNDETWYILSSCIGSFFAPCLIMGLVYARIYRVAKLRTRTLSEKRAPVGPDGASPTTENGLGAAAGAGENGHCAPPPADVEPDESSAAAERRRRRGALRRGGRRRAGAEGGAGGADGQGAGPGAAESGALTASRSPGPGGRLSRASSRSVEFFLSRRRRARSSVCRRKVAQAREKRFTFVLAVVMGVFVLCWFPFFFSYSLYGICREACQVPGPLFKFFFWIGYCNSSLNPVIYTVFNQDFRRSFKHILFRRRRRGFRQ

[10] = inhibitors of larval lipid processing in zebrafish, primary screen, whole organism, PED6 fluorescence, gall bladder and intestine (AID 686;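 active means a full or partial loss of lipid-probe fluorescence in the fish gall bladder, intestine or both, judged by eye; inactive means no fluorescence loss, or compound toxic to the fish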;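 further: larvae 5 to 7 days old with five fish per well; signal comes from phospholipase A2 cleavage of quenched PED6 carried via bile; overnight exposure to compound and PED6 before scoring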); details: Zebrafish larvae PED6 lipid processing, fluorescence scoring; screened at 20 µM (by protocol)
Summary of the method: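 Also added: quenched phospholipase substrate PED6, 100 nM final, ingested by larvae; System: zebrafish larvae, 5-7 d; Quantity: 5 larvae per well; Compound: 20 µM single dose; Schedule: overnight compound and PED6 incubation; Read-out: visual per-well fluorescence inhibition score; Measured by: By-eye fluorescence microscopy; Medium: E3.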

Compound | cell count [1] | inhibition [1] | inhibition of aggregation [2] | nuclei count [2] [%] | inhibition [3] | nuclei count [3] [%] | fluorescence slope [4] | NADPH fluorescence slope [5] | fluorescence slope [6] | inhibition [7] | inhibition [8] | slope [9] | outcome [10]
Cc1c(NC(=O)c2cnn3c2NC(c2ccco2)CC3C(F)(F)F)c(=O)n(-c2ccccc2)n1C (configuration not stated) | 436 | -1% (inactive) | 2.9% (inactive) | 101 | -27.3% (inactive) | 115 | -0.557 (inactive) | -2.6e-05 (inactive) | 0.00692 (inactive) | 15.2% (inactive) | 18.8% (inactive) | – | –
Cc1c2c(nc3nc4ccccc4n13)CC(C)(C)CC2=O | 632 | 8.2% (inactive) | -6.2% (inactive) | 109 | -63.4% (inactive) | 106 | -0.603 (inactive) | -2.5e-05 (inactive) | 0.00409 (inactive) | 16.3% (inactive) | 28.8% (inactive) | – | –
CN(C)C(=O)CSc1nnc([C@H](Cc2c[nH]c3ccccc23)NC(=O)OC(C)(C)C)o1 | 375 | 2.2% (inactive) | -9.3% (inactive) | 108 | -35.8% (inactive) | 112 | -0.634 (inactive) | -2.1e-05 (inactive) | 0.00313 (inactive) | 18.2% (inactive) | 23.4% (inactive) | – | –
Cn1c(COc2ccccc2)nnc1SCC(=O)Nc1ccc(N2CCOCC2)c(Cl)c1 | 497 | -6.9% (inactive) | -10.9% (inactive) | 102 | -6.4% (inactive) | 102 | -0.477 (inactive) | -6.6e-05 (inactive) | 0.00548 (inactive) | 13.5% (inactive) | 17.5% (inactive) | – | –
COc1ccc(C2=NOC(C(=O)NCc3ccc(F)cc3)C2)cc1OC (configuration not stated) | 601 | 14.3% (inactive) | -82.4% (inactive) | 2.5 | -172% (inactive) | 99.1 | -0.493 (inactive) | 4.2e-05 (inactive) | 0.00618 (inactive) | 22.8% (inactive) | 82.8% (active) | – | –
CCOC(=O)c1ccccc1NC(=O)Cn1cnc2c(cnn2-c2ccc(OC)cc2)c1=O | 705 | -25.5% (inactive) | -6.3% (inactive) | 108 | -0.4% (inactive) | 101 | -0.237 (inactive) | -4.6e-06 (inactive) | 0.0067 (inactive) | 10.8% (inactive) | 22.8% (inactive) | – | –
CC(=O)C1=C(O)C(=O)N(Cc2ccco2)C1c1ccc(F)cc1 (configuration not stated) | 381 | 4.3% (inactive) | -7.7% (inactive) | 92.3 | 21.9% (inactive) | 98 | -0.576 (inactive) | 1e-05 (inactive) | 0.00555 (inactive) | 2% (inactive) | 0.393% (inactive) | – | –
CC(=O)Nc1nc(-c2ccccc2)nc(C)c1C(C)=O | 366 | 8% (inactive) | 15% (inactive) | 88.5 | 32.4% (inactive) | 87.6 | -0.572 (inactive) | 2e-05 (inactive) | 0.0072 (inactive) | -8.51% (inactive) | 2.89% (inactive) | – | –
Cc1ccc(S(=O)(=O)N2CCN(c3nc(C)nc4sc(C)c(C)c34)CC2)cc1 | 345 | 10.5% (inactive) | -6.6% (inactive) | 110 | -191% (inactive) | 108 | -0.387 (inactive) | -5.6e-05 (inactive) | – | 5.42% (inactive) | 4.33% (inactive) | 0.0062 (inactive) | inactive
CC(=O)N1CCc2cc(S(=O)(=O)CCC(=O)N3CCN(c4ccccn4)CC3)ccc21 | 592 | -2.7% (inactive) | 2.8% (inactive) | 107 | -65.1% (inactive) | 94.5 | -0.456 (inactive) | 5.1e-05 (inactive) | 0.0102 (inactive) | -15.2% (inactive) | -27.2% (inactive) | – | –
CCn1c(SC)nc2c(c1=O)SC(C)C2 (configuration not stated) | 570 | -4.9% (inactive) | -5% (inactive) | 112 | -20.6% (inactive) | 118 | -0.432 (inactive) | -8.5e-05 (inactive) | 0.00648 (inactive) | 6.41% (inactive) | 15.1% (inactive) | – | –
NC(=O)CSc1nnc(-c2ccc(O)cc2)n1Cc1ccco1 | 371 | -0.2% (inactive) | 18.6% (inactive) | 98.1 | -112% (inactive) | 93.2 | -0.531 (inactive) | -4.4e-05 (inactive) | 0.00558 (inactive) | 11.3% (inactive) | 19.8% (inactive) | – | –
CCOC(=O)c1c(NC(=O)CSc2nnc(-c3cccnc3)o2)sc(C)c1C | 431 | -13.1% (inactive) | 24.3% (inactive) | 73.6 | -15% (inactive) | 98.1 | -0.484 (inactive) | 4.4e-06 (inactive) | 0.00591 (inactive) | 3.63% (inactive) | 16.6% (inactive) | – | –
COc1cccc(-c2nc(-c3ccc(NC(=O)Cc4ccccc4OC)cc3)no2)c1 | 429 | -1.8% (inactive) | -12.3% (inactive) | 95.4 | -68.2% (inactive) | 116 | -0.561 (inactive) | -1.4e-06 (inactive) | 0.0119 (active) | 13% (inactive) | -45.2% (inactive) | – | –
COC(=O)C1=C(C)N(c2ccc(C(=O)OC)cc2)C(=O)C1 | 734 | 4% (inactive) | -26.4% (inactive) | 87.2 | 23.7% (inactive) | 105 | -0.567 (inactive) | -4e-05 (inactive) | 0.00678 (inactive) | 16.3% (inactive) | 6.55% (inactive) | – | –
Cc1csc2nc3ccccc3c(=O)n12 | 270 | 3.9% (inactive) | -14.2% (inactive) | 97.6 | -48% (inactive) | 119 | -0.579 (inactive) | -1.2e-05 (inactive) | 0.00358 (inactive) | 4.9% (inactive) | -6.37% (inactive) | – | –
CCOC(=O)C1CCN(CC(=O)Nc2c(C(=O)OC)[nH]c3ccc(Cl)cc23)CC1 | 340 | 4.8% (inactive) | -27.5% (inactive) | 104 | -29.3% (inactive) | 107 | -0.383 (inactive) | -6.2e-05 (inactive) | – | 8.17% (inactive) | -16.2% (inactive) | 0.00328 (inactive) | inactive
O=C(CSc1nc(C2CCCCC2)n(-c2ccccc2)n1)NCCN1C(=O)CSC1=O | 382 | -5.9% (inactive) | 8% (inactive) | 112 | -13.3% (inactive) | 140 | -0.572 (inactive) | -4.9e-05 (inactive) | 0.00728 (inactive) | 15.1% (inactive) | 23.3% (inactive) | – | –
CC(=O)c1cc(C#N)c(SCC(=O)OC(C)C)nc1C | 464 | -5.3% (inactive) | -14.7% (inactive) | 118 | -22.4% (inactive) | 121 | -0.26 (inactive) | -2.7e-05 (inactive) | 0.00594 (inactive) | 9.07% (inactive) | -11% (inactive) | – | –
O=C(O)CC(C(=O)Nc1cccc(C(F)(F)F)c1)C1CCCO1 (configuration not stated) | 548 | -10.1% (inactive) | 9.8% (inactive) | 101 | 2.3% (inactive) | 92.1 | -0.375 (inactive) | -2.9e-05 (inactive) | – | -2.64% (inactive) | 7.18% (inactive) | 0.00461 (inactive) | inactive
Cc1occc1-c1nnc(SCC(=O)N2CCOCC2)n1Cc1ccco1 | 382 | 3% (inactive) | -5.6% (inactive) | 82.5 | -41% (inactive) | 107 | -0.371 (inactive) | -5e-05 (inactive) | – | 8.29% (inactive) | 12.6% (inactive) | 0.00496 (inactive) | inactive
Cc1nc2ccc(NC(=O)N3CCSCC3)cc2s1 | 710 | -0.4% (inactive) | -7.6% (inactive) | 111 | -93.4% (inactive) | 96.5 | -0.535 (inactive) | 5e-05 (inactive) | 0.00638 (inactive) | -33.4% (inactive) | -42.8% (inactive) | – | –
Cc1ccc(-n2nc(C(=O)N3CCN(C)CC3)c3c4ccccc4n(C)c3c2=O)cc1 | 264 | 5.9% (inactive) | -10.3% (inactive) | 90.9 | -38.3% (inactive) | 119 | -0.523 (inactive) | -2e-05 (inactive) | 0.00583 (inactive) | 19.7% (inactive) | 35.7% (inactive) | – | –
CCOC(=O)NC(=O)CSc1nnc(C)s1 | 804 | 4.3% (inactive) | -0.4% (inactive) | 105 | -130% (inactive) | 135 | -0.421 (inactive) | -9.6e-06 (inactive) | 0.00543 (inactive) | 18.9% (inactive) | 17.5% (inactive) | – | –
OCc1nc(CO)n(Cc2ccccc2)n1 | 447 | -17.6% (inactive) | -12.2% (inactive) | 112 | 42.4% (inactive) | 86.8 | -0.501 (inactive) | -4.7e-05 (inactive) | 0.00536 (inactive) | 7.11% (inactive) | 19.9% (inactive) | – | –
COc1cccc(NC(=O)CSc2nnc(-c3cccs3)n2C)c1 | 576 | -8.5% (inactive) | 19.8% (inactive) | 65.7 | -65.4% (inactive) | 95.9 | -0.278 (inactive) | -5e-05 (inactive) | 0.00909 (inactive) | 8.77% (inactive) | 6.56% (inactive) | – | –
COC(=O)C1=C(C)NC(=O)C1(NC(=O)CN1CCCC1=O)C(F)(F)F (configuration not stated) | 879 | 3.6% (inactive) | 6.7% (inactive) | 106 | -79.8% (inactive) | 133 | -0.435 (inactive) | -7.2e-05 (inactive) | 0.00621 (inactive) | 9.49% (inactive) | 21.7% (inactive) | – | –
COc1ccc(OC)c(S(=O)(=O)NCCO)c1 | 217 | -7.9% (inactive) | 11% (inactive) | 112 | 33.4% (inactive) | 102 | -0.567 (inactive) | -2.1e-05 (inactive) | 0.00652 (inactive) | 16% (inactive) | 24.6% (inactive) | – | –
